Results from ChEMBL document CHEMBL4196006, “Aryl thiosemicarbazones for the treatment of trypanosomatidic infections” (Eur J Med Chem, 2018).
Active and inactive are the calls of the source. The rule behind the calls is not given here.

How the values were obtained:
CYP2C9 = CYP2C9 (Homo sapiens, UniProt P11712); test: Inhibition of human microsomal CYP2C9 expressed in baculovirus infected BTI-TN-5B1-4 cells at 10 uM incubated for 30 mins by luciferase assay relative to control; type: ADME
In short: (§1)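 CYP1A2, 2C9, 2C19, 2D6 and 3A4 in microsomes from baculovirus-infected insect cells, each with a P450-Glo luminogenic substrate. Inhibition read as loss of light; single-point at 10 μM, triplicate.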

[1] = Cytotoxicity against human A549 cells assessed as growth inhibition at 10 uM after 48 hrs by CellTiter-Glo assay relative to control; values are per cent of control; conditions: A549 cells
Trypanosoma brucei [2] = test: Antitrypanosomal activity against Trypanosoma brucei Lister 427 bloodstream form assessed as parasite growth inhibition at 50 uM after 72 hrs by SYBR Green assay relative to control; type: functional
Leishmania infantum = test: Antileishmanial activity against Leishmania infantum amastigote form assessed as parasite growth inhibition at 50 uM after 72 hrs by steady-Glo reagent based assay relative to control; type: functional; conditions: for inhibition of growth at 50 µM: read-out: GI
In short: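 Intramacrophage L. infantum amastigotes in THP-1-derived macrophages, tested at 50 μM or in dose-response. Plates held 72 h at 37 °C, 5% CO2. Medium was replaced by PBS, macrophages lysed, and parasites read by Steady-Glo luminescence. High-content imaging gave host cell number, infection ratio (infected/total cells) and parasites per infected cell. Values are means of at least two independent experiments.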

Trypanosoma brucei [3] = test: Potentiation of methotrexate-induced antitrypanosomal activity against Trypanosoma brucei Lister 427 bloodstream form at 10 uM after 72 hrs by resazurin dye-based assay; type: functional
Trypanosoma brucei [4] = test: Antitrypanosomal activity against Trypanosoma brucei Lister 427 bloodstream form at 10 uM after 72 hrs by resazurin dye-based assay relative to control; type: functional
[5] = Cytotoxicity against human U2OS cells assessed as viable cells at 50 uM after 72 hrs by MTT assay relative to control; type: cell-based; conditions: read-out: Activity
CYP1A2 = target: T1, CYP1A2 (Homo sapiens, UniProt P05177); test: Inhibition of human microsomal CYP1A2 expressed in baculovirus infected BTI-TN-5B1-4 cells at 10 uM incubated for 30 mins by luciferase assay relative to control; type: ADME; in short: as §1
T1 sequence (P05177 whole entry): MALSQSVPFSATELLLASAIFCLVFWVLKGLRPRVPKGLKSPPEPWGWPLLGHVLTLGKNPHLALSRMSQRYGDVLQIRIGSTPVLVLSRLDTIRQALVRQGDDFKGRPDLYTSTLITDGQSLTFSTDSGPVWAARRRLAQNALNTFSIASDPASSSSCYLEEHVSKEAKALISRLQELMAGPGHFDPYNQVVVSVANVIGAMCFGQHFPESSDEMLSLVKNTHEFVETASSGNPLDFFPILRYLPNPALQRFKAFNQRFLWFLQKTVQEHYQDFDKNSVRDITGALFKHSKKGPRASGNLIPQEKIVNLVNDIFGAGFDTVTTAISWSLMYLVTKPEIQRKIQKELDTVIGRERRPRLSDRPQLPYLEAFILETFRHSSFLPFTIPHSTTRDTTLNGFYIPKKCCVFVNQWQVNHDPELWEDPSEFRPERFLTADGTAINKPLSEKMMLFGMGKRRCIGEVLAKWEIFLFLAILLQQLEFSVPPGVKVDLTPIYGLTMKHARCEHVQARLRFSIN

Aurora kinase B = Aurora kinase B (Homo sapiens, UniProt Q96GD4); test: Inhibition of recombinant full-length human aurora B kinase expressed in baculovirus system at 10 uM using MBP as substrate incubated for 45 mins by ADP-glo kinase assay; conditions: probe MBP
In short: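 Aurora B activity measured as ADP formation via coupled luciferase ADP-Glo luminescence; single-point at 10 μM, triplicate.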

Trypanosoma brucei [6] = test: Potentiation of methotrexate-induced antitrypanosomal activity against Trypanosoma brucei Lister 427 bloodstream form at 10 uM after 72 hrs by resazurin dye-based assay relative to control; type: functional
[7] = target: T2, Pteridine reductase 1 (Leishmania major) (UniProt Q01782); test: Inhibition of Leishmania major PTR1 at 50 uM using H2B as substrate in presence of NADPH by photometric analysis relative to control
T2 sequence (whole entry): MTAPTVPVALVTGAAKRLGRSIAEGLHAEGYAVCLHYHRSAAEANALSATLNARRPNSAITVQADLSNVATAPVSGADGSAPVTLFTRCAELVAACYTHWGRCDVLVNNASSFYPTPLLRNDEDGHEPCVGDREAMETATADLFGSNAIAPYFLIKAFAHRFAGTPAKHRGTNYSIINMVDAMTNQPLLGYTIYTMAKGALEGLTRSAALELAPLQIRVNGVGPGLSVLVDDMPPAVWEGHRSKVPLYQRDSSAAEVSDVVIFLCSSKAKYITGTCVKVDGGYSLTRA

[8] = Cytotoxicity against human THP1 cells assessed as viable cells at 100 uM after 72 hrs by MTT assay relative to control; type: cell-based, THP-1; conditions: read-out: Activity
In short: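 THP-1-derived macrophages exposed to compounds for 72 h, tested at 100 μM or in dose-response; viability read by MTT colorimetric assay.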

CYP2D6 = CYP2D6 (Homo sapiens, UniProt P10635); test: Inhibition of human microsomal CYP2D6 expressed in baculovirus infected BTI-TN-5B1-4 cells at 10 uM incubated for 30 mins by luciferase assay relative to control; type: ADME; in short: as §1
[9] = Cytotoxicity against human 786-O cells assessed as inhibition of mitochondrial viability at 10 uM after 6 hrs by CMXRos staining based assay relative to control; type: cell-based, 786-0; conditions: read-out: INH
In short: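 Mitochondrial toxicity monitored by MitoTracker Red CMXRos uptake and high-content imaging; compound at 10 μM, triplicate.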

Trypanosoma cruzi = test: Antitrypanosomal activity against Trypanosoma cruzi amastigote form infected in human U2OS cells assessed as parasite growth inhibition at 50 uM after 72 hrs relative to control; type: functional; conditions: for inhibition of growth at 50 µM: read-out: GI
In short: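 U2OS monolayers grown for 24 h, then infected with tissue-derived trypomastigotes of T. cruzi Y strain. Compounds were added 24 h after infection at 50 μM (single-point) or in dose-response, with 72 h exposure. Plates were fixed, stained and analysed by high-content imaging; activity was normalized to infected and non-infected controls. Means of at least two experiments; benznidazole as reference.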

CYP3A4 = CYP3A4 (Homo sapiens, UniProt P08684); test: Inhibition of human microsomal CYP3A4 expressed in baculovirus infected BTI-TN-5B1-4 cells at 10 uM incubated for 30 mins by luciferase assay relative to control; type: ADME; in short: as §1
[10] = target: T3, Pteridine reductase, putative (Trypanosoma brucei) (UniProt Q581W1); test: Inhibition of Trypanosoma brucei PTR1 at 50 uM using H2B as substrate in presence of NADPH by photometric analysis relative to control
T3 sequence (whole entry): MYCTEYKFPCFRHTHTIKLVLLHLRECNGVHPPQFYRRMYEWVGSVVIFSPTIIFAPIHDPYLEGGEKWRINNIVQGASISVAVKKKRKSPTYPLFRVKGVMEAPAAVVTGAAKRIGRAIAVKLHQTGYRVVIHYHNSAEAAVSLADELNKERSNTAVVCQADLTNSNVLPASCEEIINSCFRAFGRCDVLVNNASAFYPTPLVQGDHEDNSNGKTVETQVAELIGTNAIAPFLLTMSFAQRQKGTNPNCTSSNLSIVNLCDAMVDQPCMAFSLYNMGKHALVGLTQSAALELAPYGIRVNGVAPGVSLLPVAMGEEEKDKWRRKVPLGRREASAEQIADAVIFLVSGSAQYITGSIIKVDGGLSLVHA

CYP2C19 = CYP2C19 (Homo sapiens, UniProt P33261); test: Inhibition of human microsomal CYP2C19 expressed in baculovirus infected BTI-TN-5B1-4 cells at 10 uM incubated for 30 mins by luciferase assay relative to control; type: ADME; in short: as §1
hERG (KCNH2) = hERG (KCNH2) (Homo sapiens, UniProt Q12809); test: Inhibition of human ERG at 10 uM incubated for 2 hrs by fluorescence polarisation assay relative to control
[11] = Cytotoxicity against human WI38 cells assessed as growth inhibition at 10 uM after 48 hrs by CellTiter-Glo assay relative to control; values are per cent of control; conditions: WI38 cells

hERG (KCNH2), sequence (Q12809 whole entry): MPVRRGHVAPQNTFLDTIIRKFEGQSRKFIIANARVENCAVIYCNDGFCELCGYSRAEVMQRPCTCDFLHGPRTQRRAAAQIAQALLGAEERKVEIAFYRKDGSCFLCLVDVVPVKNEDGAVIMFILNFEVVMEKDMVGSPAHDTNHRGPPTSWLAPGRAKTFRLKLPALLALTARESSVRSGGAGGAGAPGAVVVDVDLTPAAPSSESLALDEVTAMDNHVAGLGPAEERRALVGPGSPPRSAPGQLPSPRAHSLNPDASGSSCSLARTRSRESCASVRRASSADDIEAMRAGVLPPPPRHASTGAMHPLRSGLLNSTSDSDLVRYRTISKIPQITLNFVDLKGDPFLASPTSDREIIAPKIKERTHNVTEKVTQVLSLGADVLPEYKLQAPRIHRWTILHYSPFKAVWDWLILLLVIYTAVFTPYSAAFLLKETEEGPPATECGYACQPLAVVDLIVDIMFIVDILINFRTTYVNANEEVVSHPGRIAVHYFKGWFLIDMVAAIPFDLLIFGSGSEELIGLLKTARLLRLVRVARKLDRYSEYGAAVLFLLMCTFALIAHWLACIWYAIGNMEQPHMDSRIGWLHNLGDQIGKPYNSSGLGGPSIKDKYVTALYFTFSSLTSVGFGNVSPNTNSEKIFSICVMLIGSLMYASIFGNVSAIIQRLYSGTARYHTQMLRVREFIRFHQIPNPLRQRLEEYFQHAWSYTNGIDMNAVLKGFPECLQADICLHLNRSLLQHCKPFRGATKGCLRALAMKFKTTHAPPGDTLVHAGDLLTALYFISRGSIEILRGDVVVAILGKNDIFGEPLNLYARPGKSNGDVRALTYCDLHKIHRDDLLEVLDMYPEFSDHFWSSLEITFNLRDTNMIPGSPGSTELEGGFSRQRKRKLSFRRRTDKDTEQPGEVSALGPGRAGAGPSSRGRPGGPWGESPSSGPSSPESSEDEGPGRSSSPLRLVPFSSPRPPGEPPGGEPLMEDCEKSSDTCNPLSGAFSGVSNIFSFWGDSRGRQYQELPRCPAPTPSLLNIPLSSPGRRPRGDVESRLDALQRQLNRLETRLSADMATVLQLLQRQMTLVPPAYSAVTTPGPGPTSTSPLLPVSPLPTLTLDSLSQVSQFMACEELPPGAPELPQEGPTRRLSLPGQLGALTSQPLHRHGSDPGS
CYP2C9, sequence (P11712 whole entry): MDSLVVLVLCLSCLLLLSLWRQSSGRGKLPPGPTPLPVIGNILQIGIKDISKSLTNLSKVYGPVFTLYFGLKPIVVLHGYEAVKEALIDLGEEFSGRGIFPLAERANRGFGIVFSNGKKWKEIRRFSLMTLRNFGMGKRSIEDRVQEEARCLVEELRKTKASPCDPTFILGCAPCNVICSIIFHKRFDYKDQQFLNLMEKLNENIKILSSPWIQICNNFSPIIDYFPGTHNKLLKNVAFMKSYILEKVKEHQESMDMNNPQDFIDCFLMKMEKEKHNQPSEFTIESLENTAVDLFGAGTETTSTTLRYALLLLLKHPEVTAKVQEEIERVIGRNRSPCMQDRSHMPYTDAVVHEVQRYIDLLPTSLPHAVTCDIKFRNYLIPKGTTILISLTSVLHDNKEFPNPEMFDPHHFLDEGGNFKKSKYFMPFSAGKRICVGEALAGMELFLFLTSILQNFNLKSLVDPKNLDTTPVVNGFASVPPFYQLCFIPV
Aurora kinase B, sequence (Q96GD4 whole entry): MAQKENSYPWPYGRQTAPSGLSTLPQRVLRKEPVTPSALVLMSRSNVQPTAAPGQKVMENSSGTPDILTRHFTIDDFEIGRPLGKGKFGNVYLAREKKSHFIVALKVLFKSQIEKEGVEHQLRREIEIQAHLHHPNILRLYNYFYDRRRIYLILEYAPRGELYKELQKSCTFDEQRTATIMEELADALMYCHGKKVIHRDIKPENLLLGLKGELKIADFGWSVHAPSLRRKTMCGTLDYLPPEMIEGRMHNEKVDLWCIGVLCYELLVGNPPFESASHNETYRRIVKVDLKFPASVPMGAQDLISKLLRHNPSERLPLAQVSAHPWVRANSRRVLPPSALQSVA
CYP3A4, sequence (P08684 whole entry): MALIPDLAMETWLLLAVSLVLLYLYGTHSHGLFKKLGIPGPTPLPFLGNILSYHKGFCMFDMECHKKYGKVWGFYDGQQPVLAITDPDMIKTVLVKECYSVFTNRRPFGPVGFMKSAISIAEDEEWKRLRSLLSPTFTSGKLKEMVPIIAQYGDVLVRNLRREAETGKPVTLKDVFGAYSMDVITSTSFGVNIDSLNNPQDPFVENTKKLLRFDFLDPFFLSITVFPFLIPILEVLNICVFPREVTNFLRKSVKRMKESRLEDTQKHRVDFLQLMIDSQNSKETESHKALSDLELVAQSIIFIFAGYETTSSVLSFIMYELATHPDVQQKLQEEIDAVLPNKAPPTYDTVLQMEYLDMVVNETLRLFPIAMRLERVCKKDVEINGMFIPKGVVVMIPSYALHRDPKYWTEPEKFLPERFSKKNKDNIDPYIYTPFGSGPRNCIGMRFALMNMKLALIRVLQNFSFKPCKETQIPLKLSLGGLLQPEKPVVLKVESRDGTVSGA
CYP2C19, sequence (P33261 whole entry): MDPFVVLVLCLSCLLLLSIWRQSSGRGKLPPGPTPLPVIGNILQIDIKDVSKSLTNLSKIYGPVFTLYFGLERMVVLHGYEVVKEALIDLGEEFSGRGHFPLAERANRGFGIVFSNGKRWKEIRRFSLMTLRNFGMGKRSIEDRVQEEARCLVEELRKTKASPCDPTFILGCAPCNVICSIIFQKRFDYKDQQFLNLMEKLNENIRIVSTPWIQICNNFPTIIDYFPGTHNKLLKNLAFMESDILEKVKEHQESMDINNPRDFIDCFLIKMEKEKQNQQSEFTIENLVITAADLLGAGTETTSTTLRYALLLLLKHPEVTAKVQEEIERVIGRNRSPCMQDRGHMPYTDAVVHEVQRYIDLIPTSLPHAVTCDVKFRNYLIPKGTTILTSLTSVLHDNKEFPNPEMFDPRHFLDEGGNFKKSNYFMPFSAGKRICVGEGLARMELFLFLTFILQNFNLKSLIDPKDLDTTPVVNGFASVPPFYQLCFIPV
CYP2D6, sequence (P10635 whole entry): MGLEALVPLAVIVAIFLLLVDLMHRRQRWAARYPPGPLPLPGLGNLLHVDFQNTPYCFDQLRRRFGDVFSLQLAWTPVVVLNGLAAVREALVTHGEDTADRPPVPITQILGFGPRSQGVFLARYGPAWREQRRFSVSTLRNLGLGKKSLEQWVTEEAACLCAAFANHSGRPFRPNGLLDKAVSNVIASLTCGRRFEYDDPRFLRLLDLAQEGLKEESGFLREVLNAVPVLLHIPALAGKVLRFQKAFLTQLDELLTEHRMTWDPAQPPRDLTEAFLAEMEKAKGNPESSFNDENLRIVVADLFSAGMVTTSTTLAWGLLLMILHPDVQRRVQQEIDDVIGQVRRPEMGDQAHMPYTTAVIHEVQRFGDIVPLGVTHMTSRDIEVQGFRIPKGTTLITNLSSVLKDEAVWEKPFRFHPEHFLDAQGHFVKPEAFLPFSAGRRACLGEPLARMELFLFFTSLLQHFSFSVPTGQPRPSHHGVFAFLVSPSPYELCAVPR

| inhibition at 0.5 h, 10 µM (CYP2C9) [%] | inhibition at 0.5 h, 10 µM (CYP1A2) [%] | inhibition at 0.75 h, 10 µM (Aurora kinase B) [%] | inhibition [7] [%] | inhibition at 0.5 h, 10 µM (CYP2D6) [%] | inhibition at 0.5 h, 10 µM (CYP3A4) [%] | inhibition [10] [%] | inhibition at 0.5 h, 10 µM (CYP2C19) [%] | Structure (SMILES) | cell growth (% of control) at 48 h, 10 µM [1] [%] | growth inhibition (GI) (Trypanosoma brucei [2]) | inhibition of growth at 50 µM (Leishmania infantum) [%] | PF (Trypanosoma brucei [3]) | Activity (Trypanosoma brucei [4]) [%] | viability at 72 h, 50 µM [5] [%] | Activity (Trypanosoma brucei [6]) [%] | viability at 72 h, 100 µM [8] [%] | cytotoxicity at 6 h, 10 µM [9] [%] | inhibition of growth at 50 µM (Trypanosoma cruzi) [%] | inhibition at 2 h, 10 µM (hERG (KCNH2)) [%] | cell growth (% of control) at 48 h, 10 µM [11] [%] | other results |
| --- | --- | --- | --- | --- | --- | --- | --- | --- | --- | --- | --- | --- | --- | --- | --- | --- | --- | --- | --- | --- | --- |
| -21.1 | -5.15 | -5.27 | 18.2 | -3.36 | -24.4 | 19.6 | -42.9 | NC(=S)N/N=C/c1ccc(O)cc1 | – | – | – | – | – | – | – | – | – | – | 7.48 | – | – |
| -19.2 | -9.14 | -7.72 | 20.7 | -20.5 | -24.4 | 20.1 | -30.2 | COc1ccc(/C=N/NC(N)=S)cc1OC | – | – | – | – | – | – | – | – | – | – | 4.1 | – | – |
| -19.8 | 29.6 | -16.9 | 9.19 | -8.91 | -23.2 | 5.67 | -52.9 | COc1ccccc1/C=N/NC(N)=S | – | – | – | – | – | – | – | – | – | – | 5.91 | – | – |
| -7.31 | 7.06 | -0.27 | 9.85 | 22.2 | -9.76 | 9.78 | -20.3 | COc1cc(/C=N/NC(N)=S)ccc1O | – | – | – | – | – | – | – | – | – | – | 6.07 | – | – |
| -7.51 | -6.6 | -12.2 | 56.5 | -9.48 | -7.74 | 30.7 | -49.1 | NC(=S)N/N=C/c1ccc(O)c(O)c1 | – | – | – | – | – | – | – | – | – | – | 4.17 | – | – |

Second part, the compound before the results:

| Structure (SMILES) | inhibition at 0.5 h, 10 µM (CYP2C9) [%] | inhibition at 0.5 h, 10 µM (CYP1A2) [%] | inhibition at 0.75 h, 10 µM (Aurora kinase B) [%] | inhibition [7] [%] | inhibition at 0.5 h, 10 µM (CYP2D6) [%] | inhibition at 0.5 h, 10 µM (CYP3A4) [%] | inhibition [10] [%] | inhibition at 0.5 h, 10 µM (CYP2C19) [%] | cell growth (% of control) at 48 h, 10 µM [1] [%] | growth inhibition (GI) (Trypanosoma brucei [2]) | inhibition of growth at 50 µM (Leishmania infantum) [%] | PF (Trypanosoma brucei [3]) | Activity (Trypanosoma brucei [4]) [%] | viability at 72 h, 50 µM [5] [%] | Activity (Trypanosoma brucei [6]) [%] | viability at 72 h, 100 µM [8] [%] | cytotoxicity at 6 h, 10 µM [9] [%] | inhibition of growth at 50 µM (Trypanosoma cruzi) [%] | inhibition at 2 h, 10 µM (hERG (KCNH2)) [%] | cell growth (% of control) at 48 h, 10 µM [11] [%] | other results |
| --- | --- | --- | --- | --- | --- | --- | --- | --- | --- | --- | --- | --- | --- | --- | --- | --- | --- | --- | --- | --- | --- |
| N/C(S)=N/N=C/c1ccc([N+](=O)[O-])cc1 | -3.66 | 11.6 | -9.68 | 7.99 | -16.9 | 8.17 | 3.76 | -38.4 | 128 | inactive | 19 | 1.12 | 8.17 | 85.6 | 36.33 | 75.6 | 0.08 | 40.1 | 4.43 | 122 | – |
| NC(=S)N/N=C/C(O)C(O)C(O)CO (stereo not given) | -19.7 | -13.2 | -7.51 | 4.38 | -54.5 | -27.9 | 1.7 | -35.1 | 129 | inactive | – | 0.65 | 0.5 | 146 | 16.17 | 67.6 | -1.92 | – | -11.1 | 95.7 | growth inhibition (GI) (Leishmania infantum): inactive; growth inhibition (GI) (Trypanosoma cruzi): inactive |
| C/C(=N\NC(N)=S)c1ccc(N)cc1 | 7.46 | 11.5 | -14.2 | 2.62 | -13.1 | -4.06 | 10.2 | -20.7 | 141 | inactive | 9.54 | 2.6 | 4.67 | 113 | 75.17 | 95.2 | -5.04 | 51.8 | 6.38 | 83.1 | – |
| C/C(=N\NC(N)=S)c1ccc(O)cc1 | -9.01 | -0.75 | -0.05 | 7.77 | -24.5 | -4.7 | 26.2 | -63.9 | 126 | inactive | 23.9 | 2.25 | 14.83 | 90.2 | 87.83 | 72.2 | 5.9 | 37 | 3.53 | 101 | – |
| COc1cc(/C=N/NC(N)=S)cc(OC)c1OC | -6.01 | 15.1 | -17.7 | 7.53 | -21 | -30.2 | 2.13 | -28.1 | 140 | – | 7.19 | 1.92 | 2.67 | 65.5 | 51.67 | 40.2 | 4.79 | – | -1.36 | 111 | inhibition of growth at 50 µM (Trypanosoma brucei [2]; Lister 427, 72 h, read-out: GI): 0.21%; growth inhibition (GI) (Trypanosoma cruzi): inactive |
